Key:
[1] = Inhibition of caspase like activity of partially purified human proteasome; format: subcellular
How it was run: (§1)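 Purified 20S proteasome isolated from human erythrocytes served as the enzyme source. Inhibition is reported as IC50.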

[2] = Inhibition of chymotrypsin like activity of partially purified human proteasome; format: subcellular; how it was run: as §1
[3] = Cytotoxicity against human RPMI8226 cells; format: cell-based; settings: RPMI-8226
[4] = Inhibition of trypsin like activity of partially purified human proteasome; format: subcellular; how it was run: as §1

Row | IC50 [1] [nM] | IC50 [2] [nM] | IC50 [4] [nM] | SMILES | IC50 [3] [nM]
1 | 30000 | 120 | 14000 | COc1ccc(C[C@H](NC(=O)[C@@H](NC(=O)[C@H](Cc2ccc(OC)cc2)NC(=O)c2ccc(C)cn2)C(C)C)B(O)O)cc1 | 14
2 | 30000 | 88 | 17000 | COc1ccc(C[C@H](NC(=O)[C@@H](NC(=O)[C@H](Cc2ccc(OC)cc2)NC(=O)c2cccc(C)n2)C(C)C)B(O)O)cc1 | 14
3 | 19000 | 41 | 10000 | COc1ccc(C[C@H](NC(=O)[C@@H](NC(=O)[C@H](Cc2ccc(OC)cc2)NC(=O)c2nccc3ccccc23)C(C)C)B(O)O)cc1 | 34
4 | 27000 | 92 | 14000 | COc1ccc(C[C@H](NC(=O)[C@@H](NC(=O)[C@H](Cc2ccc(OC)cc2)NC(=O)c2cccc(Br)n2)C(C)C)B(O)O)cc1 | 44
5 | 27000 | 110 | 20000 | COc1ccc(C[C@H](NC(=O)[C@@H](NC(=O)[C@H](Cc2ccc(OC)cc2)NC(=O)c2cccc(F)n2)C(C)C)B(O)O)cc1 | 15
6 | 16000 | 83 | 15000 | COc1ccc(C[C@H](NC(=O)[C@@H](NC(=O)[C@H](Cc2ccc(OC)cc2)NC(=O)c2ccc(Cl)cn2)C(C)C)B(O)O)cc1 | 39
7 | 23000 | 230 | 40000 | COc1ccc(C[C@H](NC(=O)[C@@H](NC(=O)[C@H](Cc2ccc(OC)cc2)NC(=O)c2ccccn2)C(C)C)B(O)O)cc1 | 13
8 | 25000 | 150 | 20000 | COc1ccc(C[C@H](NC(=O)[C@@H](NC(=O)[C@H](Cc2ccc(OC)cc2)NC(=O)c2cc(C(F)(F)F)ccn2)C(C)C)B(O)O)cc1 | 53
9 | 30000 | 81 | 14000 | COc1ccc(C[C@H](NC(=O)[C@@H](NC(=O)[C@H](Cc2ccc(OC)cc2)NC(=O)c2ccc(F)cn2)C(C)C)B(O)O)cc1 | 19
10 | > 40000 | 2300 | > 40000 | COc1ccc(C[C@H](NC(=O)[C@@H](NC(=O)[C@H](Cc2ccc(OC)cc2)NC(=O)c2ccncc2)C(C)C)B(O)O)cc1 | 870
11 | 26000 | 240 | 21000 | COc1ccc(C[C@H](NC(=O)[C@@H](NC(=O)[C@H](Cc2ccc(OC)cc2)NC(=O)c2cccc(O)n2)C(C)C)B(O)O)cc1 | 340
12 | 20000 | 87 | 16000 | COc1ccc(C[C@H](NC(=O)[C@@H](NC(=O)[C@H](Cc2ccc(OC)cc2)NC(=O)c2cc(OC)ccn2)C(C)C)B(O)O)cc1 | 13
13 | 25000 | 140 | 24000 | COc1ccc(C[C@H](NC(=O)[C@@H](NC(=O)[C@H](Cc2ccc(OC)cc2)NC(=O)c2ncccc2F)C(C)C)B(O)O)cc1 | 4.9
14 | 26000 | 130 | 31000 | COc1ccc(C[C@H](NC(=O)[C@@H](NC(=O)[C@H](Cc2ccc(OC)cc2)NC(=O)c2ncccc2OC)C(C)C)B(O)O)cc1 | 41
15 | 17000 | 95 | 14000 | COc1ccc(C[C@H](NC(=O)[C@@H](NC(=O)[C@H](Cc2ccc(OC)cc2)NC(=O)c2cc(Br)ccn2)C(C)C)B(O)O)cc1 | 47
16 | 30000 | 140 | 20000 | COc1ccc(C[C@H](NC(=O)[C@@H](NC(=O)[C@H](Cc2ccc(OC)cc2)NC(=O)c2cc(C)ccn2)C(C)C)B(O)O)cc1 | 14
17 | 29000 | 390 | > 40000 | COc1ccc(C[C@H](NC(=O)[C@@H](NC(=O)[C@H](Cc2ccc(OC)cc2)NC(=O)c2ncccc2O)C(C)C)B(O)O)cc1 | 52
18 | 33000 | 240 | 19000 | COc1ccc(C[C@H](NC(=O)[C@@H](NC(=O)[C@H](Cc2ccc(OC)cc2)NC(=O)c2cnccn2)C(C)C)B(O)O)cc1 | 17
19 | > 40000 | 500 | > 40000 | COc1ccc(C[C@H](NC(=O)[C@@H](NC(=O)[C@H](Cc2ccc(OC)cc2)NC(=O)c2cccnc2)C(C)C)B(O)O)cc1 | 870
20 | 23000 | 100 | 10000 | COc1ccc(C[C@H](NC(=O)[C@@H](NC(=O)[C@H](Cc2ccc(OC)cc2)NC(=O)c2cccc(Cl)n2)C(C)C)B(O)O)cc1 | 29
21 | 21000 | 88 | 15000 | COc1ccc(C[C@H](NC(=O)[C@@H](NC(=O)[C@H](Cc2ccc(OC)cc2)NC(=O)c2cc(Cl)ccn2)C(C)C)B(O)O)cc1 | 39
22 | 24000 | 93 | 14000 | COc1ccc(C[C@H](NC(=O)[C@@H](NC(=O)[C@H](Cc2ccc(OC)cc2)NC(=O)c2ccc(Br)cn2)C(C)C)B(O)O)cc1 | 46
23 | > 40000 | 85 | 20000 | COc1ccc(C[C@H](NC(=O)[C@@H](NC(=O)[C@H](Cc2ccc(OC)cc2)NC(=O)c2ncccc2C)C(C)C)B(O)O)cc1 | 14
24 | 20000 | 83 | 20000 | COc1ccc(C[C@H](NC(=O)[C@@H](NC(=O)[C@H](Cc2ccc(OC)cc2)NC(=O)c2ncccc2Cl)C(C)C)B(O)O)cc1 | 9.7
25 | 20000 | 61 | 17000 | COc1ccc(C[C@H](NC(=O)[C@@H](NC(=O)[C@H](Cc2ccc(OC)cc2)NC(=O)c2ncccc2Br)C(C)C)B(O)O)cc1 | 13

More lines, now with the values behind:

Row | SMILES | IC50 [1] [nM] | IC50 [2] [nM] | IC50 [4] [nM] | IC50 [3] [nM]
26 | COc1ccc(C[C@H](NC(=O)[C@@H](NC(=O)[C@H](Cc2ccc(OC)cc2)NC(=O)c2ccnc3ccccc23)C(C)C)B(O)O)cc1 | 24000 | 49 | 8600 | 49
27 | COc1ccc(C[C@H](NC(=O)[C@@H](NC(=O)[C@H](Cc2ccc(OC)cc2)NC(=O)c2cccc3cccnc23)C(C)C)B(O)O)cc1 | 16000 | 93 | 18000 | 56
28 | COc1ccc(C[C@H](NC(=O)[C@@H](NC(=O)[C@H](Cc2ccc(OC)cc2)NC(=O)c2cnc3ccccc3c2)C(C)C)B(O)O)cc1 | 32000 | 56 | 10000 | 54
29 | CC(C)C[C@H](NC(=O)[C@H](Cc1ccccc1)NC(=O)c1cnccn1)B(O)O [BORTEZOMIB] | 750 | 39 | > 40000 | 8.8
30 | COc1ccc(C[C@H](NC(=O)[C@@H](NC(=O)[C@H](Cc2ccc(OC)cc2)NC(=O)c2ccc(C(F)(F)F)cn2)C(C)C)B(O)O)cc1 | 28000 | 110 | 19000 | 47
31 | COc1ccc(C[C@H](NC(=O)[C@@H](NC(=O)[C@H](Cc2ccc(OC)cc2)NC(=O)c2cccc(OC)n2)C(C)C)B(O)O)cc1 | 35000 | 59 | 21000 | 51
32 | COc1ccc(C[C@H](NC(=O)[C@@H](NC(=O)[C@H](Cc2ccc(OC)cc2)NC(=O)Cc2cccc(Oc3ccccc3)c2)C(C)C)B(O)O)cc1 | 29000 | 4.1 | 1100 | 190
33 | COc1ccc(C[C@H](NC(=O)[C@@H](NC(=O)[C@H](Cc2ccc(OC)cc2)NC(=O)Cc2ccc3ccccc3c2)C(C)C)B(O)O)cc1 | 29000 | 22 | 12000 | 170
34 | COc1ccc(C[C@H](NC(=O)[C@@H](NC(=O)[C@H](Cc2ccc(OC)cc2)NC(=O)Cc2ccc3ccccc3n2)C(C)C)B(O)O)cc1 | 16000 | 100 | 5400 | 73
35 | COc1ccc(C[C@H](NC(=O)[C@@H](NC(=O)[C@H](Cc2ccc(OC)cc2)NC(=O)c2ccc3cnccc3c2)C(C)C)B(O)O)cc1 | > 40000 | 380 | > 40000 | 260
36 | COc1ccc(C[C@H](NC(=O)[C@H](C)NC(=O)[C@H](Cc2ccc(OC)cc2)NC(=O)c2ccccn2)B(O)O)cc1 | > 40000 | 110 | > 40000 | 57
37 | COc1ccc(C[C@H](NC(=O)[C@@H](NC(=O)[C@H](Cc2ccc(OC)cc2)NC(=O)c2nc(Cl)ccc2Cl)C(C)C)B(O)O)cc1 | 26000 | 53 | 13000 | 14
38 | COc1ccc(C[C@H](NC(=O)CNC(=O)[C@H](Cc2ccc(OC)cc2)NC(=O)c2ccccn2)B(O)O)cc1 | 34000 | 260 | > 40000 | 24
39 | COc1ccc(C[C@H](NC(=O)[C@@H](NC(=O)[C@H](Cc2ccc(OC)cc2)NC(=O)c2cc(N(C)C)ccn2)C(C)C)B(O)O)cc1 | 21000 | 110 | 15000 | 44
40 | COc1ccc(C[C@H](NC(=O)[C@@H](NC(=O)[C@H](Cc2ccc(OC)cc2)NC(=O)c2cc3ccccc3cn2)C(C)C)B(O)O)cc1 | 11000 | 59 | 9000 | 93
41 | COc1ccc(C[C@H](NC(=O)[C@@H](NC(=O)[C@H](Cc2ccc(OC)cc2)NC(=O)c2cc([N+](=O)[O-])ccn2)C(C)C)B(O)O)cc1 | 34000 | 190 | 19000 | 48
42 | COc1ccc(C[C@H](NC(=O)[C@@H](NC(=O)[C@H](Cc2ccc(OC)cc2)NC(=O)Cc2cccc3ccccc23)C(C)C)B(O)O)cc1 | 39000 | 19 | > 40000 | 28
43 | COc1ccc(C[C@H](NC(=O)[C@@H](NC(=O)[C@H](Cc2ccc(OC)cc2)NC(=O)c2ccc(OC)cn2)C(C)C)B(O)O)cc1 | 21000 | 94 | 14000 | 13
